Source: the array DNA melting data of Ke et al. (doi:10.1101/2024.01.08.574731)

Key:
[1] = folding enthalpy; higher = less favourable; fluorescence melt of hairpins on a sequencing array, two-state fit; conditions: sodium 0.088 M
Procedure, shortened: (§1)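 On a sequenced MiSeq flow cell, library hairpins with annealed Cy3 and quencher oligos were imaged for Cy3 fluorescence in 2.5 °C steps up to 60 °C, in 50 mM Na-HEPES pH 8.0, 25 mM NaCl. Normalisation used pre-quench Cy3 and control constructs. Bootstrapped two-state fits gave melting temperature and folding enthalpy, combined by inverse variance across four replicates and with fitted temperatures raised by 9.35 °C to match UV melts.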

[2] = melting temperature; fluorescence melt of hairpins on a sequencing array, two-state fit, raised by 9.35 °C to match UV melts; conditions: sodium 0.088 M
Procedure, shortened: as §1

Row | Sequence | folding enthalpy [1] [kcal/mol] | Tm [2] [°C]
1 | GATCCTAGAAAGGATC ((((((....)))))) | -30.6 | 48.5
2 | GATCCTAGCTAGGATC ((((((....)))))) | -56.9 | 54.1
3 | GATCCTAGGTAGGATC ((((((....)))))) | -38.7 | 52.9
4 | GATCCTAGTAAGGATC ((((((....)))))) | -41.1 | 52.2
5 | GATCCTAGTAGGATC ((((((...)))))) | -34.1 | 52.4
6 | GATCCTAGTGAGGATC ((((((....)))))) | -36.2 | 50.9
7 | GATCCTAGTTAGGATC ((((((....)))))) | -33.7 | 51.7
8 | GATCCTATCAGGATC ((((((...)))))) | -35.7 | 57.2
9 | GATCCTATTAGGATC ((((((...)))))) | -34.6 | 53.4
10 | GATCCTCACAAGGATC ((((((....)))))) | -33.6 | 53
11 | GATCCTCAGGAGGATC ((((((....)))))) | -30.9 | 55.2
12 | GATCCTCCAAGGATC ((((((...)))))) | -31.8 | 53.7
13 | GATCCTCCCAAGGATC ((((((....)))))) | -43.1 | 53.1
14 | GATCCTCCCGAGGATC ((((((....)))))) | -36.9 | 56.4
15 | GATCCTCCGGAGGATC ((((((....)))))) | -29.5 | 55.1
16 | GATCCTCGTAGGATC ((((((...)))))) | -34.2 | 54.5
17 | GATCCTCTACAGGATC ((((((....)))))) | -31.1 | 51.8
18 | GATCCTCTCCAGGATC ((((((....)))))) | -36.3 | 50.8
19 | GATCCTCTCTAGGATC ((((((....)))))) | -38.2 | 51.6
20 | GATCCTGAAAGGATC ((((((...)))))) | -38.7 | 65.9
21 | GATCCTGAAGAGGATC ((((((....)))))) | -36.2 | 55.4
22 | GATCCTGAGAGGATC ((((((...)))))) | -31.1 | 50.7
23 | GATCCTGCAAAGGATC ((((((....)))))) | -34.6 | 61.3
24 | GATCCTGCGAAGGATC ((((((....)))))) | -42.6 | 59.5

Row | Sequence | folding enthalpy [1] [kcal/mol] | Tm [2] [°C]
25 | GATCCTGCGGAGGATC ((((((....)))))) | -37.1 | 50.3
26 | GATCCTGGAAAGGATC ((((((....)))))) | -35.6 | 59.5
27 | GATCCTGGACAGGATC ((((((....)))))) | -36.4 | 57.5
28 | GATCCTGTAAGGATC ((((((...)))))) | -37 | 62
29 | GATCCTGTATAGGATC ((((((....)))))) | -41.6 | 59
30 | GATCCTGTCGAGGATC ((((((....)))))) | -36.3 | 57.2
31 | GATCCTGTGTAGGATC ((((((....)))))) | -31.5 | 52.3
32 | GATCCTGTTGAGGATC ((((((....)))))) | -33.9 | 53.2
33 | GATCCTTAGAGGATC ((((((...)))))) | -28.3 | 50
34 | GATCCTTATAAGGATC ((((((....)))))) | -36 | 53.9
35 | GATCCTTATAGGATC ((((((...)))))) | -32.5 | 57.4
36 | GATCCTTCAAAGGATC ((((((....)))))) | -33.5 | 52.9
37 | GATCCTTCACAGGATC ((((((....)))))) | -34.7 | 51.7
38 | GATCCTTCCAGGATC ((((((...)))))) | -35.2 | 57.2
39 | GATCCTTCCTAGGATC ((((((....)))))) | -44.7 | 52.1
40 | GATCCTTCGCAGGATC ((((((....)))))) | -37.3 | 51.2
41 | GATCCTTCGTAGGATC ((((((....)))))) | -33.7 | 53
42 | GATCCTTCTCAGGATC ((((((....)))))) | -45 | 50.9
43 | GATCCTTGATAGGATC ((((((....)))))) | -35.4 | 50.5
44 | GATCCTTGCAGGATC ((((((...)))))) | -33.7 | 57.9
45 | GATCCTTGCCAGGATC ((((((....)))))) | -31 | 51.5
46 | GATCCTTGCGAGGATC ((((((....)))))) | -49.1 | 54.8
47 | GATCCTTTAAGGATC ((((((...)))))) | -33.1 | 55.6
48 | GATCCTTTCAAGGATC ((((((....)))))) | -33.3 | 57.7

Row | Sequence | folding enthalpy [1] [kcal/mol] | Tm [2] [°C]
49 | GATCCTTTCAGGATC ((((((...)))))) | -41.3 | 57.4
50 | GATCCTTTTAAGGATC ((((((....)))))) | -36.6 | 57.9
51 | GATCGAAAAACGATC ((...........)) | -20.3 | 39.2
52 | GATCGAAAAGTCGATC ((((((....)))))) | -28.5 | 45.9
53 | GATCGAACAATCGATC ((((((....)))))) | -31.3 | 47.4
54 | GATCGAACGTTCGATC ((((((....)))))) | -49.3 | 56.7
55 | GATCGAAGCTCGATC ((((((...)))))) | -36 | 49.9
56 | GATCGAAGCTTCGATC ((((((....)))))) | -49.6 | 56.5
57 | GATCGAAGGATCGATC ((((((....)))))) | -22.9 | 51.4
58 | GATCGAAGGCTCGATC ((((((....)))))) | -31 | 50.1
59 | GATCGAAGTATCGATC ((((((....)))))) | -31.7 | 50.9
60 | GATCGAATATTCGATC ((((((....)))))) | -44.5 | 53.3
61 | GATCGAATTATCGATC ((((((....)))))) | -38.2 | 50.7
62 | GATCGAATTCTCGATC ((((((....)))))) | -43.3 | 51.4
63 | GATCGACAAGTCGATC ((((((....)))))) | -44.7 | 58.9
64 | GATCGACAATCGATC ((((((...)))))) | -29.4 | 46.6
65 | GATCGACACTCGATC ((((((...)))))) | -30.9 | 49.9
66 | GATCGACAGCTCGATC ((((((....)))))) | -41.2 | 49.4
67 | GATCGACCCCTCGATC ((((((....)))))) | -47.5 | 51.7
68 | GATCGACGGTTCGATC ((((((....)))))) | -39.6 | 50.7
69 | GATCGACTAATCGATC ((((((....)))))) | -30.3 | 49.9
70 | GATCGACTATCGATC ((((((...)))))) | -35.2 | 49.3
71 | GATCGACTGGTCGATC ((((((....)))))) | -37.5 | 62.7
72 | GATCGAGAAGTCGATC ((((((....)))))) | -31.1 | 55.4

Row | Sequence | folding enthalpy [1] [kcal/mol] | Tm [2] [°C]
73 | GATCGAGATATCGATC ((((((....)))))) | -38.2 | 58.7
74 | GATCGAGCAGTCGATC ((((((....)))))) | -39.7 | 54.3
75 | GATCGAGCGGTCGATC ((((((....)))))) | -45.7 | 53
76 | GATCGAGCTTCGATC ((((((...)))))) | -33.8 | 51.3
77 | GATCGAGGAGTCGATC ((((((....)))))) | -40.2 | 53.7
78 | GATCGAGGCATCGATC ((((((....)))))) | -41.8 | 58.5
79 | GATCGAGTAGTCGATC ((((((....)))))) | -34.3 | 55.9
80 | GATCGAGTCCTCGATC ((((((....)))))) | -45.8 | 56.2
81 | GATCGAGTGTCGATC ((((((...)))))) | -37.6 | 49.8
82 | GATCGAGTGTTCGATC ((((((....)))))) | -34.8 | 51.9
83 | GATCGATAACTCGATC ((((((....)))))) | -36.3 | 49.3
84 | GATCGATATTCGATC ((((((...)))))) | -30.3 | 52.6
85 | GATCGATCCGTCGATC ((((((....)))))) | -44.8 | 53.6
86 | GATCGATCGGTCGATC ((((((....)))))) | -41.6 | 52
87 | GATCGATCTGTCGATC ((((((....)))))) | -45.2 | 53.1
88 | GATCGATCTTTCGATC ((((((....)))))) | -48.8 | 53.1
89 | GATCGATGACTCGATC ((((((....)))))) | -30.5 | 49.5
90 | GATCGATGATCGATC ((((((...)))))) | -22.2 | 50.7
91 | GATCGATGTGTCGATC ((((((....)))))) | -40.2 | 57.9
92 | GATCGCAATAGCGATC ((((((....)))))) | -26 | 68.4
93 | GATCGCAATGCGATC ((((((...)))))) | -33 | 68.5
94 | GATCGCAATTGCGATC ((((((....)))))) | -31.1 | 67.8
95 | GATCGCACCCGCGATC ((((((....)))))) | -38.9 | 67.6
96 | GATCGCACGAGCGATC ((((((....)))))) | -31.7 | 68.4
